The values that follow come from ChEMBL document CHEMBL1781996, “Potential anti-inflammatory constituents of the stems of Gordonia chrysandra” (J Nat Prod, 2011).

A short description of one test: Antiinflammatory activity in rat Polymorphonuclear leukocyte assessed as inhibition of LPS-induced nitric oxide production at 5 uM. The test is classed as functional. The method in brief: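 Rat polymorphonuclear leukocytes stimulated with LPS; compounds tested at 5 μM, with dexamethasone at the same concentration as positive control. NO in culture supernatant was read by Griess reaction: equal volume of reagent (0.1% naphthylethylenediamine, 1% sulfanilamide in 5% phosphoric acid), 20 min at room temperature, A540, against sodium nitrite standards. Percent inhibition, n = 3.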
For `COc1cc(C(=O)OC[C@H]2O[C@@H](Oc3cc(O)c(OC)c(OC)c3)[C@H](O)[C@@H](O)[C@@H]2O)cc(OC)c1O`, the inhibition at 5 µM was determined as 4.7%.

On to `C[C@@H]1O[C@@H](O[C@H]2[C@H](O[C@@H]3[C@@H](O)[C@H](O[C@H]4CC[C@]5(C)[C@H]6CC=C7[C@@H]8CC(C)(C)CC[C@]8(C(=O)O[C@@H]8O[C@H](CO)[C@@H](O)[C@H](O)[C@H]8O)[C@H](O)C[C@@]7(C)[C@]6(C)CC[C@H]5C4(C)C)O[C@H](C(=O)O)[C@H]3O)OC[C@H](O)[C@@H]2O)[C@H](O)[C@H](O)[C@H]1O` [GORDONOSIDE M], for which the inhibition at 5 µM was determined as 2.9%.

For `CC1(C)CC[C@]2(C(=O)O[C@@H]3O[C@H](CO)[C@@H](O)[C@H](O)[C@H]3O)[C@H](O)C[C@]3(C)C(=CC[C@@H]4[C@@]5(C)CC[C@H](O[C@@H]6O[C@H](C(=O)O)[C@@H](O)[C@H](O[C@@H]7OC[C@H](O)[C@H](O)[C@H]7O[C@@H]7OC[C@H](O)[C@H](O)[C@H]7O)[C@H]6O)C(C)(C)[C@@H]5CC[C@]43C)[C@@H]2C1` [GORDONOSIDE L], the inhibition at 5 µM was 14%. For the compound `CC1(C)CC[C@]2(C(=O)O[C@@H]3O[C@H](CO)[C@@H](O)[C@H](O)[C@H]3O)[C@H](O)C[C@]3(C)C(=CC[C@@H]4[C@@]5(C)CC[C@H](O[C@@H]6O[C@H](C(=O)O)[C@@H](O)[C@H](O[C@@H]7OC[C@H](O)[C@H](O)[C@H]7O)[C@H]6O)C(C)(C)[C@@H]5CC[C@]43C)[C@@H]2C1` [GORDONOSIDE K], the inhibition at 5 µM is 6.4%. Regarding `C[C@@H]1C[C@H]2[C@@H]3CCC4=CC(=O)C=C[C@]4(C)[C@@]3(F)[C@@H](O)C[C@]2(C)[C@@]1(O)C(=O)CO` [DEXAMETHASONE], the inhibition at 5 µM came to 74.7%. On the same count and under the same terms, with `CC1(C)CC[C@]2(C(=O)O[C@@H]3O[C@H](CO)[C@@H](O)[C@H](O)[C@H]3O)[C@H](O)C[C@]3(C)C(=CC[C@@H]4[C@@]5(C)CC[C@H](O[C@@H]6O[C@H](C(=O)O)[C@@H](O)[C@H](O[C@@H]7OC[C@H](O)[C@H](O)[C@H]7O[C@@H]7OC[C@@H](O)[C@H](O)[C@H]7O)[C@H]6O[C@@H]6O[C@H](CO)[C@@H](O)[C@H](O)[C@H]6O)C(C)(C)[C@@H]5CC[C@]43C)[C@@H]2C1` [GORDONOSIDE N] the figure was 8.9%; with `CC1(C)CC[C@]2(C(=O)O[C@@H]3O[C@H](CO)[C@@H](O)[C@H](O)[C@H]3O)[C@H](O)C[C@]3(C)C(=CC[C@@H]4[C@@]5(C)CC[C@H](O[C@@H]6O[C@H](C(=O)O)[C@@H](O)[C@H](O[C@@H]7OC[C@H](O)[C@H](O)[C@H]7O[C@@H]7OC[C@@H](O)[C@H](O)[C@H]7O)[C@H]6O[C@@H]6O[C@H](CO)[C@H](O)[C@H](O)[C@H]6O)C(C)(C)[C@@H]5CC[C@]43C)[C@@H]2C1` [GORDONOSIDE O], 12.6%. Regarding `C/C=C(/C)C(=O)O[C@H]1CC(C)(C)C[C@H]2C3=CC[C@@H]4[C@@]5(C)CC[C@H](O[C@@H]6O[C@H](C(=O)O)[C@@H](O)[C@H](O[C@@H]7OC[C@H](O)[C@H](O)[C@H]7O[C@@H]7OC[C@@H](O)[C@H](O)[C@H]7O)[C@H]6O[C@@H]6O[C@H](CO)[C@H](O)[C@H](O)[C@H]6O)C(C)(C)[C@@H]5CC[C@@]4(C)[C@]3(C)C[C@@H](O)[C@@]12CO` [GORDONOSIDE I], the inhibition at 5 µM came out at 96.6%.

With `COc1cc(C(=O)OC[C@H]2O[C@@H](Oc3cc(O)c(OC)c(OC)c3)[C@H](O)[C@@H](O)[C@@H]2O)ccc1O`, the inhibition at 5 µM came to 6.5%.

In the case of `C/C=C(/C)C(=O)O[C@H]1CC(C)(C)C[C@H]2C3=CC[C@@H]4[C@@]5(C)CC[C@H](O[C@@H]6O[C@H](C(=O)O)[C@@H](O)[C@H](O[C@@H]7OC[C@H](O)[C@H](O)[C@H]7O[C@@H]7OC[C@@H](O)[C@H](O)[C@H]7O)[C@H]6O[C@@H]6O[C@H](CO)[C@H](O)[C@H](O)[C@H]6O)C(C)(C)[C@@H]5CC[C@@]4(C)[C@]3(C)[C@@H](O)[C@@H](O)[C@@]12CO` [GORDONOSIDE J], the inhibition at 5 µM was determined as 9.1%.

Regarding `C[C@@H]1O[C@@H](O[C@@H]2[C@@H](O)[C@H](O[C@H]3[C@H](O[C@H]4CC[C@]5(C)[C@H]6CC=C7[C@@H]8CC(C)(C)CC[C@]8(C(=O)O[C@@H]8O[C@H](CO)[C@@H](O)[C@H](O)[C@H]8O)[C@H](O)C[C@@]7(C)[C@]6(C)CC[C@H]5C4(C)C)O[C@H](C(=O)O)[C@@H](O)[C@@H]3O[C@@H]3OC[C@@H](O)[C@H](O)[C@H]3O)O[C@H](CO)[C@H]2O)[C@H](O)[C@H](O)[C@H]1O` [GORDONOSIDE P], the inhibition at 5 µM worked out at 5.9%.

The next test is described as follows: Antiinflammatory activity in Macrophage assessed as LPS-induced nitric oxide production by Griess assay. The test is classed as functional, cell-based. A digest of the protocol:
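LPS-activated macrophages. Nitrite in culture supernatant was measured by the Griess reaction: supernatant mixed with an equal volume of Griess reagent (0.1% w/v N-(1-naphthyl)ethylenediamine dihydrochloride plus 1% w/v sulfanilamide in 5% v/v phosphoric acid, combined within 1 h of use), 20 min at room temperature, then A540. Sodium nitrite standards were used. Result reported as IC50.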
For the compound `C/C=C(/C)C(=O)O[C@H]1CC(C)(C)C[C@H]2C3=CC[C@@H]4[C@@]5(C)CC[C@H](O[C@@H]6O[C@H](C(=O)O)[C@@H](O)[C@H](O[C@@H]7OC[C@H](O)[C@H](O)[C@H]7O[C@@H]7OC[C@@H](O)[C@H](O)[C@H]7O)[C@H]6O[C@@H]6O[C@H](CO)[C@H](O)[C@H](O)[C@H]6O)C(C)(C)[C@@H]5CC[C@@]4(C)[C@]3(C)C[C@@H](O)[C@@]12CO` [GORDONOSIDE I], the IC50 was found to be 140 nM.
